Experimental findings from ChEMBL document CHEMBL4359823, “Switching on the activity of 1,5-diaryl-pyrrole derivatives against drug-resistant ESKAPE bacteria: Structure-activity relationships and mode of action studies” (Eur J Med Chem, 2019) are described below.

≈ marks a conversion by molar mass, not a printed value.

Assay type in all cases: functional
The subject of assay [1] is Enterococcus faecalis. Nature of the assay: Antibacterial activity against vancomycin resistant Enterococcus faecalis NCTC12204 measured after overnight incubation by microbroth dilution method. The method, boiled down:
(§1)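 Microbroth dilution: DMSO stocks diluted in water, 2-fold series. Overnight TSB cultures back-diluted to OD 0.01 and mixed 1:1 with compound. Incubated overnight at 37 °C; MIC taken as lowest concentration without visible growth (<0.1 OD600). Run in duplicate; matching DMSO levels checked for effect on growth.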

Assay [2] relates to Enterococcus faecalis. Nature of the assay: Antibacterial activity against vancomycin resistant Enterococcus faecalis NCTC12201 measured after overnight incubation by microbroth dilution method. Put shortly:
as §1
Background: Dilution methods test growth across graded concentrations, often in twofold steps.

Assay [3] concerns Staphylococcus aureus. In words: Antibacterial activity against methicillin sensitive Staphylococcus aureus NCTC 6571 measured after overnight incubation by microbroth dilution method. The method, boiled down:
as §1

For assay [4], the system named is Staphylococcus aureus. In words: Antibacterial activity against methicillin resistant Staphylococcus aureus NCTC13616 measured after overnight incubation by microbroth dilution method. The method, boiled down:
as §1

For assay [5], the system named is Staphylococcus aureus. Nature of the assay: Antibacterial activity against methicillin resistant Staphylococcus aureus NCTC13277 measured after overnight incubation by microbroth dilution method. The method, boiled down:
as §1

Assay [6] relates to Enterococcus faecalis. In words: Antibacterial activity against vancomycin sensitive Enterococcus faecalis NCTC775 measured after overnight incubation by microbroth dilution method. Put shortly: as §1
Assay [7] concerns Klebsiella pneumoniae. In words: Antibacterial activity against Klebsiella pneumoniae NCTC13368 measured after overnight incubation by microbroth dilution method. Put shortly: (§2)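 Microbroth dilution MIC. Compound DMSO stocks were diluted in water as a 2-fold series. Overnight TSB cultures were back-diluted to OD 0.01 and mixed 1:1 with compound. Plates were incubated overnight at 37 °C. MIC was the lowest concentration without visible growth (<0.1 OD600), run in duplicate.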

The test system of assay [8] is Klebsiella pneumoniae. In words: Antibacterial activity against Klebsiella pneumoniae M6 measured after overnight incubation by microbroth dilution method. The method, boiled down: as §2
The subject of assay [9] is Acinetobacter baumannii. In words: Antibacterial activity against Acinetobacter baumannii AYE measured after overnight incubation by microbroth dilution method. Put shortly:
as §2

The test system of assay [10] is Acinetobacter baumannii. In words: Antibacterial activity against Acinetobacter baumannii ATCC 17978 measured after overnight incubation by microbroth dilution method. The method, boiled down:
as §2

Assay [11] deals with Pseudomonas aeruginosa. Nature of the assay: Antibacterial activity against Pseudomonas aeruginosa PAO1 measured after overnight incubation by microbroth dilution method. Put shortly: as §2
For assay [12], the system named is Pseudomonas aeruginosa. Nature of the assay: Antibacterial activity against Pseudomonas aeruginosa NCTC13437 measured after overnight incubation by microbroth dilution method. The method, boiled down:
as §2

The subject of assay [13] is Escherichia coli. In words: Antibacterial activity against Escherichia coli NCTC12923 measured after overnight incubation by microbroth dilution method. Put shortly:
as §2

As to `Cc1cc(CNCc2ccccc2)c(C)n1-c1ccc(Cl)cc1`, the minimum inhibitory concentration (MIC) is 128 µg/mL (≈ 394 µM) in [1]; greater than 128 µg/mL in [2]; greater than 128 µg/mL in assay [3]; greater than 128 µg/mL in assay [4]; greater than 128 µg/mL in [5]; greater than 128 µg/mL in assay [6].

Regarding `Cc1c(CNC(C)c2ccccc2)cc(-c2ccc(Cl)cc2)n1-c1ccc(Cl)cc1` (configuration not stated), the minimal inhibitory concentration (MIC) is 2 µg/mL (≈ 4.59 µM) in assay [1]; 2 to 4 µg/mL (≈ 4.59 to 9.19 µM) in [2]; 4 µg/mL (≈ 9.19 µM) in assay [3]; 4 µg/mL (≈ 9.19 µM) in assay [4]; 4 µg/mL (≈ 9.19 µM) in assay [5]; 2 to 4 µg/mL (≈ 4.59 to 9.19 µM) in [6]. The minimum inhibitory concentration (MIC) in [7], in [8], in assay [9], in assay [10], in [11] and in assay [12] was greater than 128 µg/mL each time. This molecule yielded a minimal inhibitory concentration (MIC) in assay [13] of 16 to 128 µg/mL (≈ 36.7 to 294 µM).

For the molecule `Cc1c(CNC2C3CC4CC(C3)CC2C4)cc(-c2ccc(Cl)cc2)n1-c1ccc(Cl)cc1` (configuration not stated), the MIC in assay [1] is 2 µg/mL (≈ 4.3 µM); in assay [2], 2 µg/mL (≈ 4.3 µM); in assay [3] it was 4 µg/mL (≈ 8.59 µM); in [4], 4 µg/mL (≈ 8.59 µM); in assay [5], 4 µg/mL (≈ 8.59 µM); in assay [6], 4 µg/mL (≈ 8.59 µM). The MIC in [7], in assay [8], in assay [9], in [10], in assay [11] and in assay [12] was greater than 128 µg/mL each time. Further, the MIC in [13] is greater than 128 µg/mL.

On to `Cc1c(CNC2CCCCCC2)cc(-c2ccc(Cl)cc2)n1-c1ccc(Cl)cc1`, for which the MIC came to 2 µg/mL (≈ 4.68 µM) in [1]; 2 µg/mL (≈ 4.68 µM) in [2]; 4 µg/mL (≈ 9.36 µM) in assay [3]; 4 µg/mL (≈ 9.36 µM) in assay [4]; 4 µg/mL (≈ 9.36 µM) in [5]; 4 µg/mL (≈ 9.36 µM) in [6]. Moreover, the MIC was greater than 128 µg/mL in [7]; greater than 128 µg/mL in [8]; 128 µg/mL (≈ 299 µM) in assay [9]; 64 µg/mL (≈ 150 µM) in assay [10]; 128 µg/mL (≈ 299 µM) in [11]; 128 µg/mL (≈ 299 µM) in [12]. In assay [13], this molecule registered a minimum inhibitory concentration (MIC) greater than 128 µg/mL.

For `Cc1c(CNC2CCCCCC2)cc(-c2ccc(Cl)cc2)n1-c1ccc(F)cc1`, the minimal inhibitory concentration (MIC) in assay [1] was 2 µg/mL (≈ 4.87 µM); in assay [2], 4 µg/mL (≈ 9.73 µM); in [3], 4 µg/mL (≈ 9.73 µM); in assay [4] it was 8 µg/mL (≈ 19.5 µM); in assay [5], 4 µg/mL (≈ 9.73 µM); in assay [6], 4 µg/mL (≈ 9.73 µM). Also, the MIC in [7] is greater than 128 µg/mL; in [8], greater than 128 µg/mL; in [9] it was 128 µg/mL (≈ 311 µM); in assay [10], greater than 128 µg/mL; in assay [11], greater than 128 µg/mL; in assay [12] it was greater than 128 µg/mL. The minimum inhibitory concentration (MIC) in [13] was 128 µg/mL (≈ 311 µM).

For the molecule `Cc1c(CNC2CCCCC2)cc(-c2ccc(F)cc2)n1-c1ccc(Cl)cc1`, the MIC was determined as 4 µg/mL (≈ 10.1 µM) in assay [1]; 4 µg/mL (≈ 10.1 µM) in assay [2]; 8 µg/mL (≈ 20.2 µM) in assay [3]; 8 µg/mL (≈ 20.2 µM) in [4]; 8 µg/mL (≈ 20.2 µM) in assay [5]; 8 µg/mL (≈ 20.2 µM) in assay [6]. In addition, the minimum inhibitory concentration (MIC) in [7] was greater than 128 µg/mL; in assay [8], greater than 128 µg/mL; in assay [9], 128 µg/mL (≈ 322 µM); in assay [10], 128 µg/mL (≈ 322 µM); in [11], greater than 128 µg/mL; in assay [12], greater than 128 µg/mL. In addition, in assay [13], the minimal inhibitory concentration (MIC) is greater than 128 µg/mL.

Consider `Cc1c(CNC2CCCCC2)cc(-c2ccc(Cl)cc2)n1-c1ccc(F)cc1`, for which the minimal inhibitory concentration (MIC) turned out to be 4 µg/mL (≈ 10.1 µM) in [1]; 4 µg/mL (≈ 10.1 µM) in [2]; 8 µg/mL (≈ 20.2 µM) in [3]; 8 µg/mL (≈ 20.2 µM) in assay [4]; 8 µg/mL (≈ 20.2 µM) in [5]; 4 µg/mL (≈ 10.1 µM) in assay [6]. The MIC in assay [7] is greater than 128 µg/mL; in [8], greater than 128 µg/mL; in assay [9], 128 µg/mL (≈ 322 µM); in [10], 64 µg/mL (≈ 161 µM); in assay [11], greater than 128 µg/mL; in [12] it was greater than 128 µg/mL. Besides, in assay [13], the MIC is greater than 128 µg/mL.

Turning to `Cc1c(CNC2CCCCC2)cc(-c2ccc(Cl)cc2)n1-c1ccccc1C(F)(F)F`, the MIC was 2 µg/mL (≈ 4.47 µM) in assay [1]; 4 µg/mL (≈ 8.95 µM) in assay [2]; 4 µg/mL (≈ 8.95 µM) in assay [3]; 8 µg/mL (≈ 17.9 µM) in assay [4]; 8 µg/mL (≈ 17.9 µM) in assay [5]; 4 µg/mL (≈ 8.95 µM) in assay [6]. Moreover, the MIC in assay [7] was greater than 128 µg/mL; in [8] it was greater than 128 µg/mL; in [9], 128 µg/mL (≈ 286 µM); in [10], greater than 128 µg/mL; in [11], greater than 128 µg/mL; in assay [12], greater than 128 µg/mL. Further, the minimal inhibitory concentration (MIC) in [13] is greater than 128 µg/mL.

As usually defined, the MIC is the smallest concentration in the dilution series that meets the test's criterion for growth inhibition.
